From ChEMBL document CHEMBL1123591, “Synthetic analogues of tetrahydrobiopterin with cofactor activity for aromatic amino acid hydroxylases” (1987)

Tests used:
[1] = molecular target: T1, Tyrosine 3-monooxygenase (Bos taurus) (UniProt P17289); experiment: Cofactor activity in bovine adrenal medulla tyrosine hydroxylase assay as relative velocity
T1 sequence (whole entry): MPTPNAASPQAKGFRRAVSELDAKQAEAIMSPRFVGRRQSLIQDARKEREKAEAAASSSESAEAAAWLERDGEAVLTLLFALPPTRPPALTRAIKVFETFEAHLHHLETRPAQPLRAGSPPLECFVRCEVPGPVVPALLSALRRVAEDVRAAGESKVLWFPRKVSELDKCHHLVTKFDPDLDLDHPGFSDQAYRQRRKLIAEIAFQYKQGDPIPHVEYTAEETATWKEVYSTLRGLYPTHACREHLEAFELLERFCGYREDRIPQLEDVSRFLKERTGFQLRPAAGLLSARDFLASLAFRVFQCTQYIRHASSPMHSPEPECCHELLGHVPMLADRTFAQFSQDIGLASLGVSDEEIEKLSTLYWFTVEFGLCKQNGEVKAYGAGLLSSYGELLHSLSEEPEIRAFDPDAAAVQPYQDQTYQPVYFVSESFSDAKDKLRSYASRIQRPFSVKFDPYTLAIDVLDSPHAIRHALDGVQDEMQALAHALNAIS
In short: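 Tyrosine hydroxylase was purified from bovine adrenal medulla by partial trypsin digestion, giving a model of the high-affinity form, then ammonium sulfate fractionation. Activity was measured as release of ³H₂O from L-(3,5-³H)tyrosine, with velocities expressed relative to tetrahydrobiopterin.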

[2] = molecular target: T2, Phenylalanine-4-hydroxylase (Rattus norvegicus) (UniProt P04176); experiment: Tested in isolated enzyme assay for its cofactor activity against phenylalanine hydroxylase (isolated from rat liver) expressed as relative velocity
T2 sequence (whole entry): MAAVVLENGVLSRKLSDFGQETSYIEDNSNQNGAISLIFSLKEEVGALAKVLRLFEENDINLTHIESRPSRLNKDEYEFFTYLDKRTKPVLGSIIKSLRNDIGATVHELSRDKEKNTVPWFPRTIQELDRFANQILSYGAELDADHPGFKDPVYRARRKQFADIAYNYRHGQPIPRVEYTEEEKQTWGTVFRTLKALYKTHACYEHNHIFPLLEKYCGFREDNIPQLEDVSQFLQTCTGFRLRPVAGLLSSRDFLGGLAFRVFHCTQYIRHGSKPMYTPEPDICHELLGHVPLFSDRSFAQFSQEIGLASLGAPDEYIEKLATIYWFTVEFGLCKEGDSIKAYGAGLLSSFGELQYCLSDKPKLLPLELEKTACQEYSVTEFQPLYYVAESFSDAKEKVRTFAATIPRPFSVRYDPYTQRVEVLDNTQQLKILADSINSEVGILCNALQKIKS
In short: (§1)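 Phenylalanine hydroxylase was isolated from rat liver and purified on phenyl-Sepharose. Tyrosine formed was quantified by liquid chromatography with fluorescence detection, and velocities were expressed relative to tetrahydrobiopterin.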

[3] = system: dihydropteridine reductase; experiment: Tested in isolated enzyme assay for its cofactor activity against dihydropteridine reductase expressed as Michaelis-Menten constant
[4] = molecular target: T3, Tryptophan 5-hydroxylase 1 (Rattus norvegicus) (UniProt P09810); experiment: Tested in isolated enzyme assay for its cofactor activity against tryptophan hydroxylase (isolated from rat brain stem) expressed as relative velocity
T3 sequence (whole entry): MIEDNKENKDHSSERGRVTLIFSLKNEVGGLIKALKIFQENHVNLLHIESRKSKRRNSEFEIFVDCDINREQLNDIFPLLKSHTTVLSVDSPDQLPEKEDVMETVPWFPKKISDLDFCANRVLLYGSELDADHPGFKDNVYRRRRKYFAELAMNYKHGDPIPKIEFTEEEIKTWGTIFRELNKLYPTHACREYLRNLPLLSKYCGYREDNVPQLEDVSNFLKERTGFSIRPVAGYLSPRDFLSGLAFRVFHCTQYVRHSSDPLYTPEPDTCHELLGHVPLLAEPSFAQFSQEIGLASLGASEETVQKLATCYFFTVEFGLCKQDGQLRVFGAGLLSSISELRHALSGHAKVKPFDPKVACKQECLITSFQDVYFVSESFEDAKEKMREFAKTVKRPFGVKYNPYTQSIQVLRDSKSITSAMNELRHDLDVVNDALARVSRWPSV
In short: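 The tryptophan hydroxylase source was a desalted 40000g supernatant of rat brain stem, with velocities expressed relative to tetrahydrobiopterin.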

[5] = system: dihydropteridine reductase; experiment: Tested in isolated enzyme assay for its cofactor activity against dihydropteridine reductase expressed as Michaelis-Menten constant (calculated in the presence of platinum catalyst)
[6] = molecular target: T2, Phenylalanine-4-hydroxylase (Rattus norvegicus); experiment: Tested in isolated enzyme assay for its cofactor activity against phenylalanine hydroxylase (iisolated from rat liver) expressed as relative velocity; in short: as §1

Compound `CC(C)COCC1CNc2nc(N)nc(O)c2N1` (configuration not stated) has a Relative velocity [1] of 110%.
With `CC(C)OCC1CNc2nc(N)nc(O)c2N1` (configuration not stated) the Relative velocity [2] was 15%, the Km [3] was 4 µM and the Relative velocity [1] was 137%. The Relative velocity [4] was 44%.
In the case of `CC(C)(C)OCC1CNc2nc(N)nc(O)c2N1` (configuration not stated), the Relative velocity [2] is reported as 4%, the Km [3] is reported as 5 µM and the Relative velocity [1] is reported as 130%.
In the case of `CCCCOCC1CNc2nc(N)nc(O)c2N1` (configuration not stated), the Relative velocity [2] is reported as 22%, the Km [3] is reported as 3 µM and the Relative velocity [1] is reported as 135%. It also gave a Relative velocity [4] of 52%.
In the case of `CCCOCC1CNc2nc(N)nc(O)c2N1` (configuration not stated), the Relative velocity [2] is reported as 32%, the Km [3] is reported as 2 µM and the Relative velocity [1] is reported as 92%. It also gave a Relative velocity [4] of 54%.
`CC1(C)CNc2nc(N)nc(O)c2N1` showed a Relative velocity [2] of 39%, a Km [5] of 260 µM and a Relative velocity [1] of 119%. For the same compound, the Relative velocity [4] was 40%.
With `CC(O)C(O)C1CNc2nc(N)nc(O)c2N1` (configuration not stated) the Km [3] was 2 µM, the Relative velocity [1] was 100% and the Relative velocity [4] was 100%. The Relative velocity [6] was 100%.
`CCCCCCCCOCC1CNc2nc(N)nc(O)c2N1` (configuration not stated) showed a Relative velocity [2] of 3%, a Relative velocity [1] of 48% and a Relative velocity [4] of 32%.
In the case of `COCC1CNc2nc(N)nc(O)c2N1` (configuration not stated), the Km [3] is reported as 9 µM, the Relative velocity [1] is reported as 126% and the Relative velocity [4] is reported as 65%. The Relative velocity [6] was 138%.
`CCOCC1CNc2nc(N)nc(O)c2N1` (configuration not stated) was tested, and the Km [3] was 6 µM, the Relative velocity [1] was 154% and the Relative velocity [4] was 85%. The Relative velocity [6] was 155%.
Compound `CC1CNc2nc(N)[nH]c(=O)c2N1` (configuration not stated) has a Km [3] of 13 µM, a Relative velocity [1] of 154% and a Relative velocity [4] of 154%. It also gave a Relative velocity [6] of 238%.
For `COCCOCC1CNc2nc(N)nc(O)c2N1` (configuration not stated), the Relative velocity [2] was 36% and the Relative velocity [1] was 131%.
With `CCCCCOCC1CNc2nc(N)nc(O)c2N1` (configuration not stated) the Relative velocity [1] was 85%.
